Source: ChEMBL document CHEMBL5303300, “EUbOPEN Chemogenomics Library - Multiplex” (2023)
Where “and” joins values, the source holds several entries; their conditions need not be identical. Identical values can stand only once.

What was measured:
HEK-293T = test: Multiplex assay against HEK293T; assay type: toxicity, cell-based; details: human, number of replicates 2
How it was run: (§1)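 Cells stained live at seeding with Hoechst33342, BioTracker Green Microtubule Cytoskeleton Dye, MitoTracker Red and Annexin V Alexa Fluor 680 were imaged on a CQ1 microscope at 37°C and 5% CO2 after compound addition. Their classification by CellPathfinder machine-learning gating ran from Hoechst high-intensity objects versus normal cells, to healthy, pyknosed or fragmented nuclei among normal cells, to mitotic or apoptotic among pyknosed cells. Tubulin, mitochondrial-mass and membrane-permeability phenotypes are per cents of healthy-nucleus cells.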

U2OS = test: Multiplex assay against U2OS; assay type: toxicity, cell-based; details: human, number of replicates 2; how it was run: as §1
[1] = 24 h, 1 µM, compound concentration 1 uM
[2] = 24 h, 10 µM, compound concentration 10 uM
[3] = 48 h, 1 µM, compound concentration 1 uM
[4] = 48 h, 10 µM, compound concentration 10 uM
[5] = 12 h, 1 µM, compound concentration 1 uM
[6] = 12 h, 10 µM, compound concentration 10 uM

`Br.Oc1cc2c(cc1O)C(c1ccccc1)CNCC2` (configuration not stated) was tested. Which “Population Mitochondria Different-Phenotype (%)” value (HEK-293T; [1]) did it give?
Its value is 3%.

What about the “Population Mitotic Cells (%)” value (HEK-293T; [1]) of the same compound?
Its value is 80% and 63%.

What about the “Population Normal (%)” value (HEK-293T; [1]) of the same compound?
The value was 91% and 90%.

And the “Population Pyknosed Nuclei (%)” value (HEK-293T; [1])?
The value was 4% and 5%.

And the “Population Tubulin-Different-Phenotype (%)” value (HEK-293T; [1])?
The value was 27% and 29%.

What about the “Total Cell Count” value (HEK-293T; [1]) of the same compound?
Its value is 1693 and 1195.

And the “Population Apoptotic (%)” value (HEK-293T; [2])?
Its value is 29% and 50%.

What about the “Population Fragmented Nuclei (%)” value (HEK-293T; [2]) of the same compound?
The value was 9% and 7%.

And the “Population Healthy Nuclei (%)” value (HEK-293T; [2])?
Its value is 86% and 88%.

What about the “Population Hoechst High Intensity Objects (%)” value (HEK-293T; [2]) of the same compound?
The value was 9% and 6%.

What about the “Population Membrane Permeable-Phenotype (%)” value (HEK-293T; [2]) of the same compound?
The value was 4% and 2%.

And the “Population Mitochondria Different-Phenotype (%)” value (HEK-293T; [2])?
The value was 3% and 12%.

What about the “Population Mitotic Cells (%)” value (HEK-293T; [2]) of the same compound?
The value was 70% and 50%.

And the “Population Normal (%)” value (HEK-293T; [2])?
Its value is 90% and 93%.

And the “Population Pyknosed Nuclei (%)” value (HEK-293T; [2])?
The value was 4%.

And the “Population Tubulin-Different-Phenotype (%)” value (HEK-293T; [2])?
The value was 30% and 40%.

And the “Total Cell Count” value (HEK-293T; [2])?
The value was 1020 and 788.

And the “Population Apoptotic (%)” value (HEK-293T; [3])?
The value was 4% and 10%.

And the “Population Fragmented Nuclei (%)” value (HEK-293T; [3])?
The value was 20% and 11%.

What about the “Population Healthy Nuclei (%)” value (HEK-293T; [3]) of the same compound?
Its value is 78% and 85%.

What about the “Population Hoechst High Intensity Objects (%)” value (HEK-293T; [3]) of the same compound?
Its value is 11% and 9%.

And the “Population Membrane Permeable-Phenotype (%)” value (HEK-293T; [3])?
Its value is 6% and 5%.

And the “Population Mitochondria Different-Phenotype (%)” value (HEK-293T; [3])?
Its value is 0%.

And the “Population Mitotic Cells (%)” value (HEK-293T; [3])?
Its value is 95% and 89%.

What about the “Population Normal (%)” value (HEK-293T; [3]) of the same compound?
The value was 88% and 90%.

And the “Population Pyknosed Nuclei (%)” value (HEK-293T; [3])?
The value was 1% and 2%.

And the “Population Tubulin-Different-Phenotype (%)” value (HEK-293T; [3])?
The value was 17% and 16%.

What about the “Total Cell Count” value (HEK-293T; [3]) of the same compound?
The value was 4091 and 2858.

And the “Population Fragmented Nuclei (%)” value (HEK-293T; [4])?
Its value is 23% and 14%.

What about the “Population Healthy Nuclei (%)” value (HEK-293T; [4]) of the same compound?
The value was 75% and 82%.

What about the “Population Hoechst High Intensity Objects (%)” value (HEK-293T; [4]) of the same compound?
The value was 9%.

What about the “Population Membrane Permeable-Phenotype (%)” value (HEK-293T; [4]) of the same compound?
Its value is 8% and 5%.

What about the “Population Mitochondria Different-Phenotype (%)” value (HEK-293T; [4]) of the same compound?
Its value is 0% and 1%.

And the “Population Mitotic Cells (%)” value (HEK-293T; [4])?
Its value is 96% and 84%.

And the “Population Normal (%)” value (HEK-293T; [4])?
Its value is 90%.

And the “Population Pyknosed Nuclei (%)” value (HEK-293T; [4])?
The value was 1% and 3%.

What about the “Population Tubulin-Different-Phenotype (%)” value (HEK-293T; [4]) of the same compound?
Its value is 15% and 21%.

What about the “Total Cell Count” value (HEK-293T; [4]) of the same compound?
The value was 2576 and 1623.

What about the “Population Fragmented Nuclei (%)” value (U2OS; [5]) of the same compound?
The value was 14% and 5%.

And the “Population Healthy Nuclei (%)” value (U2OS; [5])?
Its value is 80% and 82%.

What about the “Population Hoechst High Intensity Objects (%)” value (U2OS; [5]) of the same compound?
Its value is 0%.

And the “Population Membrane Permeable-Phenotype (%)” value (U2OS; [5])?
Its value is 2% and 1%.

What about the “Population Mitochondria Different-Phenotype (%)” value (U2OS; [5]) of the same compound?
Its value is 0%.

And the “Population Mitotic Cells (%)” value (U2OS; [5])?
Its value is 100% and 50%.

And the “Population Normal (%)” value (U2OS; [5])?
The value was 100%.

What about the “Population Pyknosed Nuclei (%)” value (U2OS; [5]) of the same compound?
The value was 6% and 11%.

What about the “Population Tubulin-Different-Phenotype (%)” value (U2OS; [5]) of the same compound?
The value was 67% and 89%.

What about the “Population Apoptotic (%)” value (U2OS; [6]) of the same compound?
The value was 57% and 30%.

What about the “Population Healthy Nuclei (%)” value (U2OS; [6]) of the same compound?
The value was 33% and 85%.

What about the “Population Hoechst High Intensity Objects (%)” value (U2OS; [6]) of the same compound?
Its value is 0%.

What about the “Population Membrane Permeable-Phenotype (%)” value (U2OS; [6]) of the same compound?
The value was 0% and 1%.

And the “Population Mitochondria Different-Phenotype (%)” value (U2OS; [6])?
The value was 0% and 1%.

What about the “Population Mitotic Cells (%)” value (U2OS; [6]) of the same compound?
Its value is 42% and 69%.

And the “Population Normal (%)” value (U2OS; [6])?
Its value is 100%.

And the “Population Tubulin-Different-Phenotype (%)” value (U2OS; [6])?
Its value is 50% and 75%.

And the “Population Apoptotic (%)” value (U2OS; [1])?
Its value is 50% and 61%.

What about the “Population Fragmented Nuclei (%)” value (U2OS; [1]) of the same compound?
Its value is 8% and 5%.

What about the “Population Healthy Nuclei (%)” value (U2OS; [1]) of the same compound?
Its value is 83% and 82%.

What about the “Population Hoechst High Intensity Objects (%)” value (U2OS; [1]) of the same compound?
The value was 2% and 0%.

And the “Population Membrane Permeable-Phenotype (%)” value (U2OS; [1])?
Its value is 2% and 0%.

And the “Population Mitochondria Different-Phenotype (%)” value (U2OS; [1])?
Its value is 2% and 0%.

And the “Population Mitotic Cells (%)” value (U2OS; [1])?
Its value is 50% and 38%.

What about the “Population Normal (%)” value (U2OS; [1]) of the same compound?
The value was 97% and 100%.

What about the “Population Pyknosed Nuclei (%)” value (U2OS; [1]) of the same compound?
Its value is 8% and 11%.

And the “Population Tubulin-Different-Phenotype (%)” value (U2OS; [1])?
Its value is 67% and 91%.

What about the “Population Apoptotic (%)” value (U2OS; [2]) of the same compound?
Its value is 50% and 44%.

What about the “Population Healthy Nuclei (%)” value (U2OS; [2]) of the same compound?
The value was 58% and 88%.

And the “Population Hoechst High Intensity Objects (%)” value (U2OS; [2])?
The value was 0%.

And the “Population Membrane Permeable-Phenotype (%)” value (U2OS; [2])?
The value was 10% and 0%.

And the “Population Mitochondria Different-Phenotype (%)” value (U2OS; [2])?
The value was 10% and 0%.

What about the “Population Mitotic Cells (%)” value (U2OS; [2]) of the same compound?
Its value is 50% and 55%.

And the “Population Normal (%)” value (U2OS; [2])?
Its value is 100%.

What about the “Population Pyknosed Nuclei (%)” value (U2OS; [2]) of the same compound?
Its value is 23% and 8%.

And the “Population Tubulin-Different-Phenotype (%)” value (U2OS; [2])?
The value was 80% and 83%.

What about the “Population Apoptotic (%)” value (U2OS; [3]) of the same compound?
The value was 37% and 53%.

And the “Population Fragmented Nuclei (%)” value (U2OS; [3])?
The value was 13% and 3%.

What about the “Population Healthy Nuclei (%)” value (U2OS; [3]) of the same compound?
Its value is 78% and 89%.

What about the “Population Hoechst High Intensity Objects (%)” value (U2OS; [3]) of the same compound?
The value was 0%.

And the “Population Membrane Permeable-Phenotype (%)” value (U2OS; [3])?
The value was 5% and 0%.

And the “Population Mitochondria Different-Phenotype (%)” value (U2OS; [3])?
The value was 2% and 0%.

What about the “Population Mitotic Cells (%)” value (U2OS; [3]) of the same compound?
Its value is 62% and 46%.

And the “Population Normal (%)” value (U2OS; [3])?
The value was 100% and 99%.

What about the “Population Pyknosed Nuclei (%)” value (U2OS; [3]) of the same compound?
Its value is 8% and 7%.

And the “Population Tubulin-Different-Phenotype (%)” value (U2OS; [3])?
Its value is 64% and 99%.

What about the “Population Apoptotic (%)” value (U2OS; [4]) of the same compound?
The value was 44% and 64%.

And the “Population Healthy Nuclei (%)” value (U2OS; [4])?
Its value is 54% and 90%.

And the “Population Hoechst High Intensity Objects (%)” value (U2OS; [4])?
The value was 0%.

And the “Population Membrane Permeable-Phenotype (%)” value (U2OS; [4])?
Its value is 10% and 0%.

What about the “Population Mitochondria Different-Phenotype (%)” value (U2OS; [4]) of the same compound?
The value was 10% and 0%.

And the “Population Mitotic Cells (%)” value (U2OS; [4])?
Its value is 55% and 35%.

And the “Population Normal (%)” value (U2OS; [4])?
Its value is 100%.

And the “Population Tubulin-Different-Phenotype (%)” value (U2OS; [4])?
The value was 84% and 93%.
